# Reference: ChEMBL document CHEMBL3580660, “Synthesis and Biological Evaluation of Novel Olean-28,13β-lactams as Potential Antiprostate Cancer Agents” (J Med Chem, 2015)
# Activity calls are given as the source filed them. The rule behind the calls is not given here.
# What was measured:
# [1] = molecular target: Serine/threonine-protein kinase mTOR (Homo sapiens) (UniProt P42345); assay: Reduction in phosphorylated mTOR protein expression in human DU145 cells at 0.08 to 0.32 uM after 24 hrs by Western blot analysis; assay type: functional, cell-based; details: DU-145
# Procedure, shortened: (§1)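 DU-145 cells (5 × 10^5/well) in 10% FCS Ham's F-12K overnight, treated in duplicate with compound or vehicle 24 h; lysed (Tris pH 8, EGTA, NaCl, NP-40, Triton X-100), protein by BCA. Blots blocked in 5% milk, probed for AKT, p-AKT Ser473, mTOR, p-mTOR Ser2448, Bax, Bcl-2, β-actin; ECL detection, densitometry relative to control; three separate experiments.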
# Mus musculus [2] = assay: Acute toxicity in ICR mouse assessed as total mortality at 800 mg/kg, oral gavage up to 14 days; assay type: organism-based; details: in vivo, 336 h
# Procedure, shortened: (§2)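 ICR mice of both sexes, 7 weeks old, held under SPF conditions. Each got one gavage dose (800, 640, 512, 409.6 or 327.8 mg/kg) or vehicle, n = 8 per group. Deaths were recorded at 1 h, 4 h, 3 d and 4–14 d. Behaviour, water and food intake, body weight and activity were followed to day 14. LD50 given with 95% confidence limits.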
# Mus musculus [3] = assay: Acute toxicity in ICR mouse assessed as mortality at 327.8 mg/kg, oral gavage after 3 days; assay type: organism-based; details: in vivo, 72 h; procedure, shortened: as §2
# Mus musculus [4] = assay: Acute toxicity in ICR mouse assessed as mortality at 409.6 mg/kg, oral gavage after 4 hrs; assay type: organism-based; details: in vivo; procedure, shortened: as §2
# [5] = Acute toxicity in ICR mouse assessed as survival at 327.8 mg/kg, oral gavage on day 14; assay type: organism-based; details: in vivo; procedure, shortened: as §2
# Mus musculus [6] = assay: Acute toxicity in ICR mouse assessed as mortality at 327.8 mg/kg, oral gavage after 1 hr; assay type: organism-based; details: in vivo; procedure, shortened: as §2
# [7] = Antiproliferative activity against human H460 cells after 72 hrs by CCK8 assay; assay type: functional, cell-based; details: NCI-H460, 72 h
# Procedure, shortened: (§3)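 CCK-8 assay: DU-145, H460, Bxpc-3, BEL-7404 and nontumor WPMY-1 cells seeded at 5 × 10^3 cells/well in 10% FCS DMEM overnight, then exposed in triplicate to 0.041−10 μM for 72 h. CCK-8 added for final 30 min, absorbance 450 nm; inhibition relative to medium-only controls after background subtraction; IC50 as concentration giving 50% inhibition.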
# [8] = Acute toxicity in ICR mouse assessed as survival at 512 mg/kg, oral gavage on day 14; assay type: organism-based; details: in vivo; procedure, shortened: as §2
# Mus musculus [9] = assay: Acute toxicity in ICR mouse assessed as mortality at 640 mg/kg, oral gavage after 4 hrs; assay type: organism-based; details: in vivo; procedure, shortened: as §2
# Mus musculus [10] = assay: Acute toxicity in ICR mouse assessed as mortality at 327.8 mg/kg, oral gavage after 4 hrs; assay type: organism-based; details: in vivo; procedure, shortened: as §2
# Mus musculus [11] = assay: Acute toxicity in ICR mouse assessed as mortality at 640 mg/kg, oral gavage after 4 to 14 days; assay type: organism-based; details: in vivo; procedure, shortened: as §2
# [12] = Acute toxicity in ICR mouse assessed as survival at 640 mg/kg, oral gavage on day 14; assay type: organism-based; details: in vivo; procedure, shortened: as §2
# Mus musculus [13] = assay: Acute toxicity in ICR mouse assessed as mortality at 409.6 mg/kg, oral gavage after 1 hr; assay type: organism-based; details: in vivo; procedure, shortened: as §2
# Mus musculus [14] = assay: Toxicity in human DU145 cells xenografted in BALB/c mouse assessed as change in body weight at 8.5 mg/kg, oral gavage for 21 days relative to vehicle treated control; assay type: organism-based, DU-145; details: in vivo, 504 h
# Procedure, shortened: (§4)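 Male BALB/c nude mice (6−8 weeks, 18−22 g) implanted subcutaneously on right axillary flank with 2 × 10^6 DU-145 cells in 0.1 mL saline. At 100 ± 30 mm3 tumors, randomized (n = 5/group) to daily gavage for 21 days; vehicle DMSO/Cremphor EL/PBS 1:1:8. Tumor volume every 3 days; tumors excised and weighed at end; TGI from mean tumor weights vs vehicle; body weight tracked.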
# [15] = Reduction in phosphorylated Akt protein expression in human DU145 cells at 0.08 to 0.32 uM after 24 hrs by Western blot analysis; assay type: functional, cell-based; details: DU-145; procedure, shortened: as §1
# [16] = Antiproliferative activity against human WPMY-1 cells after 72 hrs by CCK8 assay; assay type: functional, cell-based; details: WPMY-1, 72 h; procedure, shortened: as §3
# DU-145 [17] = assay: Induction of apoptosis in human DU145 cells assessed as chromatin condensation and fragmentation at 0.08 to 0.32 uM after 24 hrs by Hoechst staining-based fluorescence microscopy; assay type: functional, cell-based
# Procedure, shortened: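 DU-145 cells exposed 24 h to compound or vehicle (0.1% DMSO), fixed in methanol 30 min, stained with 1 mg/mL Hoechst 33258, and scored under fluorescence microscope for chromatin condensation and nuclear fragmentation; three separate experiments.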
# DU-145 [18] = assay: Induction of apoptosis in human DU145 cells assessed as increase in Bax to Bcl2 ratio at 0.08 to 0.32 uM after 24 hrs by Western blot analysis; assay type: functional, cell-based; procedure, shortened: as §1
# Mus musculus [19] = assay: Toxicity in human DU145 cells xenografted in BALB/c mouse assessed as change in body weight at 17 mg/kg, oral gavage for 21 days relative to vehicle treated control; assay type: organism-based, DU-145; details: in vivo, 504 h; procedure, shortened: as §4
# DU-145 [20] = assay: Induction of cell cycle arrest in human DU145 cells assessed as cells accumulation at S phase at 0.16 uM after 24 hrs by propidium iodide staining-based flow cytometry (reference value: 24%); assay type: functional
# [21] = molecular target: Serine/threonine-protein kinase mTOR (Homo sapiens) (UniProt P42345); assay: Effect on mTOR protein expression in human DU145 cells at 0.08 to 0.32 uM after 24 hrs by Western blot analysis; assay type: functional, cell-based; details: DU-145; procedure, shortened: as §1
# DU-145 [22] = assay: Anticancer activity against human DU145 cells xenografted in BALB/c mouse assessed as decrease in tumor growth at 8.5 mg/kg, oral gavage for 21 days relative to vehicle treated control; assay type: functional; details: DU-145, po, 504 h; procedure, shortened: as §4
# [23] = Acute toxicity in ICR mouse assessed as survival at 409.6 mg/kg, oral gavage on day 14; assay type: organism-based; details: in vivo; procedure, shortened: as §2
# DU-145 [24] = assay: Induction of cell cycle arrest in human DU145 cells assessed as cells accumulation at S phase at 0.08 uM after 24 hrs by propidium iodide staining-based flow cytometry (reference value: 24%); assay type: functional
# [25] = Antiproliferative activity against human BxPC3 cells after 72 hrs by CCK8 assay; assay type: functional, cell-based; details: BXPC-3, 72 h; procedure, shortened: as §3
# [26] = Acute toxicity in ICR mouse assessed as survival at 800 mg/kg, oral gavage on day 14; assay type: organism-based; details: in vivo; procedure, shortened: as §2
# DU-145 [27] = assay: Induction of cell cycle arrest in human DU145 cells assessed as cells accumulation at G2/M phase at 0.08 uM after 24 hrs by propidium iodide staining-based flow cytometry (reference value: 22%); assay type: functional
# DU-145 [28] = assay: Antiproliferative activity against human DU145 cells after 72 hrs by CCK8 assay; assay type: functional, cell-based; details: DU-145, 72 h; procedure, shortened: as §3
# DU-145 [29] = assay: Induction of cell cycle arrest in human DU145 cells assessed as cells accumulation at G0/G1 phase at 0.08 uM after 24 hrs by propidium iodide staining-based flow cytometry (reference value: 54%); assay type: functional
# Mus musculus [30] = assay: Acute toxicity in ICR mouse assessed as mortality at 800 mg/kg, oral gavage after 4 to 14 days; assay type: organism-based; details: in vivo; procedure, shortened: as §2
# DU-145 [31] = assay: Anticancer activity against human DU145 cells xenografted in BALB/c mouse assessed as decrease in tumor growth at 17 mg/kg, oral gavage for 21 days relative to vehicle treated control; assay type: functional; details: DU-145, po, 504 h; procedure, shortened: as §4
# DU-145 [32] = assay: Induction of apoptosis in human DU145 cells assessed as reduction in Bcl2 expression at 0.08 to 0.32 uM after 24 hrs by Western blot analysis; assay type: functional, cell-based; procedure, shortened: as §1
structure (smiles),measurement,setting,value
CC1(C)CC[C@]23CC[C@@]4(C)[C@]5(C)CC[C@H]6C(C)(C)C(=O)C(C#N)=C[C@]6(C)C5=CC(=O)[C@@]4([C@@H]2C1)N(C1CCCCC1)C3=O,inhibition,[1],Active
same,Activity,Mus musculus [2],Toxic
same,Activity,Mus musculus [3],Non-toxic
same,Activity,Mus musculus [4],Non-toxic
same,survival at 14 day,[5],100%
same,Activity,Mus musculus [6],Non-toxic
same,IC50,[7],380 nM
same,survival at 14 day,[8],63%
same,Activity,Mus musculus [9],Non-toxic
same,Activity,Mus musculus [10],Non-toxic
same,Activity,Mus musculus [11],Non-toxic
same,survival at 14 day,[12],25%
same,Activity,Mus musculus [13],Non-toxic
same,Activity,Mus musculus [14],Non-toxic
same,inhibition,[15],Active
same,IC50,[16],6090 nM
same,Activity,DU-145 [17],Active
same,Activity,DU-145 [18],Active
same,Activity,Mus musculus [19],Non-toxic
same,Activity,DU-145 [20],10%
same,Activity,[21],inactive
same,inhibition in vivo at 8.5 mg/kg,DU-145 [22],30%
same,survival at 14 day,[23],88%
same,Activity,DU-145 [24],25%
same,IC50,[25],330 nM
same,survival at 14 day,[26],0%
same,Activity,DU-145 [27],19%
same,IC50,DU-145 [28],390 nM
same,Activity,DU-145 [29],56%
same,Activity,Mus musculus [30],Non-toxic
same,inhibition in vivo at 17 mg/kg,DU-145 [31],62%
same,inhibition,DU-145 [32],Active
